Source: paper PMC7644900 (Heliyon, 2020)

Tests used:
S.aureus (ATCC 29213) = experiment: Antibacterial broth-dilution MIC; assay type: cell-based, Staphylococcus aureus
Outline: (§1)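 Broth-dilution in 96-well plates against S. aureus ATCC 29213, B. cereus ATCC 10876, E. coli ATCC 22922, K. pneumoniae ATCC 13883 and P. aeruginosa. Test compound concentrations spanned 10–100 mM. CTAB served as positive control and DMSO as negative control. Activity was reported as minimum inhibitory concentration.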

B.cereus (ATCC 10876) = experiment: Antibacterial broth-dilution MIC; assay type: cell-based, Bacillus cereus
Outline: as §1

E. coli (ATCC 22922) = experiment: Antibacterial broth-dilution MIC; assay type: cell-based, Escherichia coli
Outline: as §1

[1] = test system: K. pneumonia (ATCC 13883); experiment: Antibacterial broth-dilution MIC; assay type: cell-based, Klebsiella pneumonia
Outline: as §1

[2] = test system: P. aeruginosa (ATCC 27853); experiment: Antibacterial broth-dilution MIC; assay type: cell-based, Pseudomonas aeruginosa
Outline: as §1

[3] = Critical micelle concentration by pyrene fluorescence probe; assay type: physicochemical; details: 25 °C, pyrene as probe
Outline: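 Pyrene probe (0.1 mM methanol stock) was dried in vials, then test compound solutions were added to give 1.6 μM final pyrene. Mixed on an orbital shaker for 24 h and measured at 298 K. Excitation 334 nm, emission 350–450 nm, slits 5.0/2.5 nm. CMC was taken from the plot of I1 (373 nm)/I3 (384 nm) versus concentration.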

[4] = molecular target: T1, bovine serum albumin (BSA) (Bos taurus, UniProt P02769); experiment: BSA steady state/intrinsic fluorescence quenching study; assay type: binding; details: 298 K; for bimolecular quenching constant Kq x 10^12: pH 7.4, τ0 10^−8 s; for Stern-Volmer constant Ksv x 10^4 / binding constant Ka: phosphate buffer pH 7.4
T1 sequence (P02769 25-607): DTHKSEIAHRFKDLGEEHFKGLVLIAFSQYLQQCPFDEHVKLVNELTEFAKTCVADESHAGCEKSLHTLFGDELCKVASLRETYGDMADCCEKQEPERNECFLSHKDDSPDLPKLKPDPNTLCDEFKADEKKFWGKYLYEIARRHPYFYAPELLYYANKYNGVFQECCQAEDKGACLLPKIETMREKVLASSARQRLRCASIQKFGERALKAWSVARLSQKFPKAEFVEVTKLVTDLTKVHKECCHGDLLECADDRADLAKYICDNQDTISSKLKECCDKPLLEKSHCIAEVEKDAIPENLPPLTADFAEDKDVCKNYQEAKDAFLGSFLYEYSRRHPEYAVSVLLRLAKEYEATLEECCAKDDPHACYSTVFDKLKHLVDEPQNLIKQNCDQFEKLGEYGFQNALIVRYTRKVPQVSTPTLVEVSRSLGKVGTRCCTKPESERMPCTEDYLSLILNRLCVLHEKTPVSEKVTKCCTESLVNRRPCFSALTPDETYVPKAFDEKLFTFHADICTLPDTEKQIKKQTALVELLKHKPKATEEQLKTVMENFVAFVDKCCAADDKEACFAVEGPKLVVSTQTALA
Outline: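 BSA (10 μM stock) in phosphate buffer pH 7.4 in a 1.0 cm quartz cuvette at 298 K. Intrinsic fluorescence: excitation 295 nm, scan 300–400 nm, intensity read at 336 nm. Slits were 10 nm (excitation) and 5.0 nm (emission). Titrated with test compound stock (0.001 M) and read after each addition. Ksv and Kq were obtained from Stern-Volmer plots of F0/F versus quencher concentration.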

[5] = molecular target: T1, bovine serum albumin (BSA); experiment: Thermodynamic BSA binding studies; details: for ΔH (enthalpy change) / ΔS (entropy change): van't Hoff, 298-313 K
Outline: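 BSA (10 μM) in phosphate buffer pH 7.4 in a 1.0 cm quartz cuvette. Excitation 295 nm, emission scanned 300–400 nm at 298, 308 and 313 K. Titrated with 15 μL of test compound. Binding constants were taken at each temperature, with ΔG = −RT lnKa. ΔH and ΔS were calculated from the Ka values across the three temperatures.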

[6] = molecular target: T1, bovine serum albumin (BSA); experiment: Competitive BSA binding experiments using site markers warfarin and ibuprofen; details: 298 K
HaCaT cells = experiment: In-vitro cytotoxicity MTT assay; assay type: cell-based, human
Outline: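 HaCaT cells in DMEM with FBS, glutamine and penicillin/streptomycin were seeded one day earlier and incubated 24 h. Exposed to test compound (20–1.25 mg/mL), 4% ethyl acetate blank or 20% DMSO control for 24 h at 37 °C, 5% CO2. Morphology was checked by microscopy. After PBS wash, MTT (1 mg/mL) was added for 2 h, dissolved in isopropanol and absorbance read. Mean of 3 wells, ≥3 independent experiments.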

[7] = in the presence of Ibuprofen (site II marker)
[8] = in the presence of Warfarin (site I marker)

Compound: CCCCCCCCCCCCCCCC[N+](C)(C)C [+ve control, Cetyltrimethylammonium bromide, reference compound]
- MIC (S.aureus (ATCC 29213); Staphylococcus aureus, ATCC29213): 15.2 µM
- MIC (B.cereus (ATCC 10876); Bacillus cereus, ATCC10876): 12.3 µM
- MIC (E. coli (ATCC 22922); Escherichia coli, ATCC22922): 686 µM
- MIC ([1]; Klebsiella pneumoniae, ATCC13883): 10.7 µM
- MIC ([2]; Pseudomonas aeruginosa, ATCC27853): 171 µM

Compound: Dioctyl 2,2′-disulfanediyldibenzamide [Compound 1]
- CMC [3]: 0.163 mM
- bimolecular quenching constant Kq x 10^12 [4]: 7.45 x 10^12 M^−1s^−1
- Stern-Volmer constant Ksv x 10^4 [4]: 7.45 x 10^4 M^−1
- binding constant Ka [4]: 5470 M⁻¹
- Ka ([5]; 298 K): 5470 M⁻¹
- ln Ka ([5]; 298 K): 8.61
- ΔG (free energy) ([5]; 298 K): -21.68 KJmol^−1
- Ka ([5]; 308 K): 3250 M⁻¹
- ln Ka ([5]; 308 K): 8.09
- ΔG (free energy) ([5]; 308 K): -18.73 KJmol^−1
- Ka ([5]; 313 K): 461 M⁻¹
- ln Ka ([5]; 313 K): 6.13
- ΔG (free energy) ([5]; 313 K): -17.26 KJmol^−1
- ΔH (enthalpy change) [5]: -109.5 KJmol^−1
- ΔS (entropy change) [5]: -294.7 Jmol^−1K^−1
- Ka ([6]; Blank (no site marker)): 5060 M⁻¹
- Ka [6, 7]: 2110 M⁻¹
- Ka [6, 8]: 4950 M⁻¹
- MIC (S.aureus (ATCC 29213); Gram-positive): 12500 µM
- MIC (B.cereus (ATCC 10876); Gram-positive): 3120 µM
- MIC (E. coli (ATCC 22922); Gram-negative): 21400 µM
- MIC ([1]; Gram-negative): 25300 µM
- MIC ([2]; Gram-negative): >15600 µM
- % Cell Viability (HaCaT cells; 2.5, 24 h): 82.9%
- % Cell Viability (HaCaT cells; 5, 24 h): 62.6%
- % Cell Viability (HaCaT cells; 10, 24 h): 23.0%
- % Cell Viability (HaCaT cells; 20, 24 h): 18.4%
- cell death by changes in cell morphology (HaCaT cells; microscopy, 10 mg/ml (Figure 5)): considerable amount of cell death

Compound: Didecanoyl 2,2′-disulfanediyldibenzamide [Compound 2]
- bimolecular quenching constant Kq x 10^12 [4]: 2.26 x 10^12 M^−1s^−1
- Stern-Volmer constant Ksv x 10^4 [4]: 2.26 x 10^4 M^−1
- binding constant Ka [4]: 225000 M⁻¹
- Ka ([5]; 298 K): 225000 M⁻¹
- ln Ka ([5]; 298 K): 12.32
- ΔG (free energy) ([5]; 298 K): -30.60 KJmol^−1
- Ka ([5]; 308 K): 3580 M⁻¹
- ln Ka ([5]; 308 K): 8.18
- ΔG (free energy) ([5]; 308 K): -20.76 KJmol^−1
- Ka ([5]; 313 K): 405 M⁻¹
- ln Ka ([5]; 313 K): 6.00
- ΔG (free energy) ([5]; 313 K): -15.77 KJmol^−1
- ΔH (enthalpy change) [5]: -325.26 KJmol^−1
- ΔS (entropy change) [5]: -988.78 Jmol^−1K^−1
- Ka ([6]; Blank (no site marker)): 429000 M⁻¹
- Ka [6, 7]: 64600 M⁻¹
- Ka [6, 8]: 15700 M⁻¹
- MIC (S.aureus (ATCC 29213); Gram-positive): 5400 µM
- MIC (B.cereus (ATCC 10876); Gram-positive): 2530 µM
- MIC (E. coli (ATCC 22922); Gram-negative): >25300 µM
- MIC ([1]; Gram-negative): 26300 µM
- MIC ([2]; Gram-negative): 25600 µM
- % Cell Viability (HaCaT cells; 2.5, 24 h): 100.0%
- % Cell Viability (HaCaT cells; 5, 24 h): 100.0%
- % Cell Viability (HaCaT cells; 10, 24 h): 63.7%
- toxicity to the cells (in words) (HaCaT cells; at a concentration of <10 mg/ml): non-toxic
